Results: ChEMBL document CHEMBL3259728, “Design, synthesis and biological evaluation of some novel substituted quinazolines as antitumor agents” (2014)

How the values were obtained:
Format in all cases: functional
RPMI-8226 = experiment: Growth inhibition of human RPMI8226 cells assessed as cell growth at 10^-6 M after 48 hrs by SRB assay; conditions: RPMI-8226, 48 h, read-out: Activity
PC-3 = experiment: Growth inhibition of human PC3 cells assessed as cell growth at 10^-6 M after 48 hrs by SRB assay; conditions: PC-3, 48 h, read-out: Activity
[1] = Growth inhibition of human MOLT4 cells assessed as cell growth at 10^-5 M after 48 hrs by SRB assay; conditions: MOLT-4, 48 h, read-out: Activity
[2] = Growth inhibition of human NCI-ADR-RES cells assessed as cell growth at 10^-4 M after 48 hrs by SRB assay; conditions: read-out: Activity
BT-549 = experiment: Cytotoxicity against human BT549 cells after 48 hrs by SRB assay; conditions: BT-549, 48 h
In short: (§1)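 NCI 60-cell-line panel of human tumour lines from nine cancer types. Continuous 48 h exposure at five 10-fold dilutions from 10^-4 to 10^-8 M, with 5-FU as positive control. SRB protein stain read spectrophotometrically at time zero, untreated control and each concentration. GI50, TGI and LC50 were derived from the [(Ti−Tz)/(C−Tz)]×100 growth relations, and out-of-range values are given as > or < the tested limits.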

ACHN [3] = experiment: Growth inhibition of human ACHN cells assessed as cell growth at 10^-5 M after 48 hrs by SRB assay; conditions: read-out: Activity
In short: (§2)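 Five-dose NCI panel protocol. Each dose (10^-4 to 10^-8 M, 10-fold steps) was given as 48 h continuous exposure, and protein was measured by SRB staining. Percentage growth at each level is [(Ti−Tz)/(C−Tz)]×100, where Tz is time-zero absorbance and C is untreated control.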

[4] = Growth inhibition of human LOXIMVI cells assessed as cell growth at 10^-8 M after 48 hrs by SRB assay; conditions: LOX IMVI, read-out: Activity
[5] = Growth inhibition of human SF295 cells assessed as cell growth at 10^-4 M after 48 hrs by SRB assay; conditions: SF-295, 48 h, read-out: Activity
SF-295 = experiment: Cytotoxicity against human SF295 cells after 48 hrs by SRB assay; conditions: SF-295, 48 h; in short: as §1
[6] = Growth inhibition of human UO31 cells assessed as cell growth at 10^-5 M after 48 hrs by SRB assay; conditions: UO-31, 48 h, read-out: Activity
[7] = Growth inhibition of human UACC257 cells assessed as cell growth at 10^-5 M after 48 hrs by SRB assay; conditions: UACC-257, 48 h, read-out: Activity
ACHN [8] = experiment: Cytotoxicity against human ACHN cells after 48 hrs by SRB assay; in short: as §1
[9] = Growth inhibition of human HCT15 cells assessed as cell growth at 10^-6 M after 48 hrs by SRB assay; conditions: HCT-15, 48 h, read-out: Activity
T47D = experiment: Cytotoxicity against human T47D cells after 48 hrs by SRB assay
In short: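 NCI 60-cell-line panel, 48 h continuous exposure to five 10-fold dilutions from 10^-4 to 10^-8 M. SRB protein staining was read spectrophotometrically, with time-zero, untreated-control and treated absorbances. GI50, TGI and LC50 were derived from the percentage-growth formulas. Values outside the tested range are expressed as more or less than the maximum or minimum concentration.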

[10] = Growth inhibition of human HCC2998 cells assessed as cell growth at 10^-5 M after 48 hrs by SRB assay; conditions: HCC 2998, 48 h, read-out: Activity
DU-145 = experiment: Growth inhibition of human DU145 cells assessed as cell growth at 10^-4 M after 48 hrs by SRB assay; conditions: DU-145, 48 h, read-out: Activity; in short: as §2
NCI-H460 = experiment: Growth inhibition of human NCI-H460 cells assessed as cell growth at 10^-4 M after 48 hrs by SRB assay; conditions: NCI-H460, 48 h, read-out: Activity
SK-MEL-28 = experiment: Growth inhibition of human SK-MEL-28 cells assessed as cell growth at 10^-7 M after 48 hrs by SRB assay; conditions: SK-MEL-28, 48 h, read-out: Activity
M14 = experiment: Growth inhibition of human M14 cells assessed as cell growth at 10^-5 M after 48 hrs by SRB assay; conditions: M14, 48 h, read-out: Activity
MDA-MB-435 = experiment: Growth inhibition of human MDA-MB-435 cells assessed as cell growth at 10^-6 M after 48 hrs by SRB assay; conditions: MDA-MB-435, 48 h, read-out: Activity
NCI-H322M = experiment: Growth inhibition of human NCI-H322M cells assessed as cell growth at 10^-4 M after 48 hrs by SRB assay; conditions: read-out: Activity
SW-620 = experiment: Growth inhibition of human SW620 cells assessed as cell growth at 10^-5 M after 48 hrs by SRB assay; conditions: SW-620, 48 h, read-out: Activity
NCI-H23 = experiment: Growth inhibition of human NCI-H23 cells assessed as cell growth at 10^-7 M after 48 hrs by SRB assay; conditions: NCI-H23, 48 h, read-out: Activity
[11] = Growth inhibition of human OVCAR4 cells assessed as cell growth at 10^-6 M after 48 hrs by SRB assay; conditions: OVCAR-4, 48 h, read-out: Activity
[12] = Growth inhibition of human SF539 cells assessed as cell growth at 10^-6 M after 48 hrs by SRB assay; conditions: SF-539, 48 h, read-out: Activity
[13] = Growth inhibition of human HCC2998 cells assessed as cell growth at 10^-4 M after 48 hrs by SRB assay; conditions: HCC 2998, 48 h, read-out: Activity
MDA-MB-231 = experiment: Cytotoxicity against human MDA-MB-231 cells after 48 hrs by SRB assay; conditions: MDA-MB-231, 48 h; in short: as §1
[14] = Growth inhibition of human HCC2998 cells assessed as cell growth at 10^-6 M after 48 hrs by SRB assay; conditions: HCC 2998, 48 h, read-out: Activity
[15] = read-out: LC50 (the source's name)
[16] = read-out: pLC50 (the source's name) (converted)

**Q.** With `Cc1ccc(-c2nc3ccc(Cl)cc3c(=O)n2/N=C/c2ccccc2)cc1` as the compound, how does the growth at 1 µM (RPMI-8226) read?
**A.** Its growth at 1 µM is 90%.

**Q.** What about the growth at 1 µM (PC-3) of the same compound?
**A.** The growth at 1 µM was 86%.

**Q.** And the growth at 10 µM [1]?
**A.** The growth at 10 µM was 88%.

**Q.** What about the growth at 100 µM [2] of the same compound?
**A.** The growth at 100 µM was 36%.

**Q.** What about the GI50 (BT-549; read-out: GI50) of the same compound?
**A.** Its GI50 is 100 µM.

**Q.** And the CC50 (BT-549; [15])?
**A.** The CC50 was > 100 µM.

**Q.** What about the TGI (BT-549; read-out: TGI) of the same compound?
**A.** Its TGI is > 100 µM.

**Q.** And the GI50 (BT-549; read-out: pGI50 (converted))?
**A.** The GI50 was > 100 µM.

**Q.** And the CC50 (BT-549; [16])?
**A.** Its CC50 is > 100 µM.

**Q.** What about the TGI (BT-549; read-out: pTGI) of the same compound?
**A.** Its TGI is > 100 µM.

**Q.** What about the growth at 10 µM (ACHN [3]) of the same compound?
**A.** Its growth at 10 µM is 10%.

**Q.** And the growth at 0.01 µM [4]?
**A.** The growth at 0.01 µM was 98%.

**Q.** And the growth at 100 µM [5]?
**A.** Its growth at 100 µM is 18%.

**Q.** What about the GI50 (SF-295; read-out: GI50) of the same compound?
**A.** Its GI50 is 4.73 µM.

**Q.** What about the CC50 (SF-295; [15]) of the same compound?
**A.** Its CC50 is > 100 µM.

**Q.** What about the TGI (SF-295; read-out: TGI) of the same compound?
**A.** Its TGI is > 100 µM.

**Q.** What about the GI50 (SF-295; read-out: pGI50 (converted)) of the same compound?
**A.** The GI50 was 4.79 µM.

**Q.** What about the CC50 (SF-295; [16]) of the same compound?
**A.** The CC50 was > 100 µM.

**Q.** What about the TGI (SF-295; read-out: pTGI) of the same compound?
**A.** Its TGI is > 100 µM.

**Q.** What about the growth at 10 µM [6] of the same compound?
**A.** Its growth at 10 µM is 42%.

**Q.** And the growth at 10 µM [7]?
**A.** Its growth at 10 µM is 73%.

**Q.** What about the GI50 (ACHN [8]; read-out: GI50) of the same compound?
**A.** The GI50 was 627 nM.

**Q.** What about the CC50 (ACHN [8]; [15]) of the same compound?
**A.** The CC50 was > 100 µM.

**Q.** What about the TGI (ACHN [8]; read-out: TGI) of the same compound?
**A.** The TGI was > 100 µM.

**Q.** And the GI50 (ACHN [8]; read-out: pGI50 (converted))?
**A.** The GI50 was 631 nM.

**Q.** What about the CC50 (ACHN [8]; [16]) of the same compound?
**A.** Its CC50 is > 100 µM.

**Q.** What about the TGI (ACHN [8]; read-out: pTGI) of the same compound?
**A.** The TGI was > 100 µM.

**Q.** And the growth at 1 µM [9]?
**A.** The growth at 1 µM was 93%.

**Q.** What about the GI50 (T47D; read-out: GI50) of the same compound?
**A.** The GI50 was 3.82 µM.

**Q.** And the CC50 (T47D; [15])?
**A.** Its CC50 is > 100 µM.

**Q.** And the TGI (T47D; read-out: TGI)?
**A.** The TGI was > 100 µM.

**Q.** What about the GI50 (T47D; read-out: pGI50 (converted)) of the same compound?
**A.** The GI50 was 3.8 µM.

**Q.** What about the CC50 (T47D; [16]) of the same compound?
**A.** The CC50 was > 100 µM.

**Q.** And the TGI (T47D; read-out: pTGI)?
**A.** Its TGI is > 100 µM.

**Q.** And the growth at 10 µM [10]?
**A.** The growth at 10 µM was 96%.

**Q.** And the growth at 100 µM (DU-145)?
**A.** The growth at 100 µM was 49%.

**Q.** And the growth at 100 µM (NCI-H460)?
**A.** The growth at 100 µM was 24%.

**Q.** And the growth at 0.1 µM (SK-MEL-28)?
**A.** The growth at 0.1 µM was 97%.

**Q.** What about the growth at 10 µM (M14) of the same compound?
**A.** The growth at 10 µM was 60%.

**Q.** And the growth at 1 µM (MDA-MB-435)?
**A.** Its growth at 1 µM is 87%.

**Q.** What about the growth at 100 µM (NCI-H322M) of the same compound?
**A.** Its growth at 100 µM is 42%.

**Q.** And the growth at 10 µM (SW-620)?
**A.** The growth at 10 µM was 67%.

**Q.** What about the growth at 0.1 µM (NCI-H23) of the same compound?
**A.** The growth at 0.1 µM was 89%.

**Q.** What about the growth at 1 µM [11] of the same compound?
**A.** Its growth at 1 µM is 101%.

**Q.** What about the growth at 1 µM [12] of the same compound?
**A.** Its growth at 1 µM is 94%.

**Q.** What about the growth at 100 µM [13] of the same compound?
**A.** Its growth at 100 µM is 88%.

**Q.** What about the GI50 (MDA-MB-231; read-out: GI50) of the same compound?
**A.** Its GI50 is 4.21 µM.

**Q.** And the LC50 (MDA-MB-231; read-out: LC50)?
**A.** Its LC50 is > 100 µM.

**Q.** What about the TGI (MDA-MB-231; read-out: TGI) of the same compound?
**A.** Its TGI is > 100 µM.

**Q.** What about the GI50 (MDA-MB-231; read-out: pGI50 (converted)) of the same compound?
**A.** The GI50 was 4.17 µM.

**Q.** And the LC50 (MDA-MB-231; read-out: pLC50 (converted))?
**A.** The LC50 was > 100 µM.

**Q.** What about the TGI (MDA-MB-231; read-out: pTGI) of the same compound?
**A.** The TGI was > 100 µM.

**Q.** And the growth at 1 µM [14]?
**A.** The growth at 1 µM was 96%.
